Format in all cases: cell-based
Assay [1] relates to DU145 prostate cancer cell line. Put plainly: MTT cytotoxicity assay, DU145. The note with it: Homo sapiens, DU-145, 24 h, read-out: IC50 DU145. In short, it runs like this: (§1)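 IC50 values in μM, reported as mean ± S.D. from the table footnote; the same footnote covers the three cancer lines and the normal CHO–K1 line. The full series of test compounds was screened on each line.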

The test system of assay [2] is HepG2 hepatocellular carcinoma cells. Put plainly: MTT cytotoxicity assay, HepG2. To be noted: Homo sapiens, HepG2, 24 h, read-out: IC50 HepG2. In short, it runs like this: as §1
Assay [3] has as its system B16 melanoma cancer cell line. In words: MTT cytotoxicity assay, B16. To be noted: Mus musculus, B16, 24 h, read-out: IC50 B16. In short, it runs like this: as §1

On to `c1ccc(C(c2c[nH]c3ccccc23)c2c[nH]c3ccccc23)cc1` [1a, 3,3′-(Phenylmethylene)bis(1H-indole)], for which the concentration for half-maximal inhibition (IC50) worked out at 5.24 ± 0.67 µM in assay [1], 4.62 ± 0.03 µM in assay [2] and 9.88 ± 1.19 µM in assay [3].
Consider `COc1ccc2[nH]cc(C(c3ccc(C)cc3)c3c[nH]c4ccc(OC)cc34)c2c1` [1c, 3,3′-(p-Tolylmethylene)bis(5-methoxy-1H-indole)], for which the results for the IC50 in assay [1], in assay [2] and in assay [3] were 2.02 ± 0.74 µM, 5.47 ± 0.56 µM and 36 ± 1.09 µM, respectively.
On to `COc1ccc(C(c2c[nH]c3ccc(C#N)cc23)c2c[nH]c3ccc(C#N)cc23)cc1` [1g, 3,3′-((4-Methoxyphenyl)methylene)bis(1H-indole-5-carbonitrile)], for which the IC50 in assay [1] came out at 8.13 ± 0.77 µM; in assay [2] it was 6.33 ± 1.8 µM; in assay [3], 9.82 ± 0.52 µM.
As to `COc1ccc(C(c2c(-c3ccccc3)[nH]c3ccccc23)c2c(-c3ccccc3)[nH]c3ccccc23)cc1OC` [1i, 3,3′-((3,4-Dimethoxyphenyl)methylene)bis(2-phenyl-1H-indole)], the results for the IC50 in assay [1], in assay [2] and in assay [3] were 10.3 ± 0.87 µM, 7.43 ± 1.6 µM and 15.9 ± 0.25 µM, respectively.
For `O=[N+]([O-])c1ccc(C(c2c[nH]c3ccccc23)c2c[nH]c3ccccc23)cc1` [1k, 3,3′((4-Nitrophenyl)methylene)bis(1H-indole)], the IC50 is 1.09 ± 0.92 µM in assay [1], 5.28 ± 0.24 µM in assay [2] and 29.2 ± 2.38 µM in assay [3].
As for `c1ccc2c(C(c3c[nH]c4ccccc34)c3c[nH]c4ccccc34)cccc2c1` [1m, 3,3′-(Naphthalen-1-ylmethylene)bis(1H-indole)], the half-maximal inhibitory concentration (IC50) in assay [1] came to 8.18 ± 0.74 µM; in assay [2], 7.54 ± 1.19 µM; in assay [3], 9.49 ± 1.97 µM.
Take `c1ccc2c(C(c3c[nH]c4ccccc34)c3c[nH]c4ccccc34)c3ccccc3cc2c1` [1n, 3,3′-(Anthracen-9-ylmethylene)bis(1H-indole)]: the results for the IC50 in assay [1], in assay [2] and in assay [3] were 6.87 ± 1.06 µM, 11.9 ± 0.1 µM and 13.6 ± 0.92 µM, respectively.
The corresponding values for `c1coc(C(c2c[nH]c3ccccc23)c2c[nH]c3ccccc23)c1` [1o, 3,3′-(Furan-2-ylmethylene)bis(1H-indole)] are 60.8 ± 1.24 µM, 5.87 ± 0.3 µM and 16.1 ± 0.79 µM.
The corresponding values for `Brc1ccc2[nH]cc(C(c3ccco3)c3c[nH]c4ccc(Br)cc34)c2c1` [1p, 3,3′-(Furan-2-ylmethylene)bis(5-bromo-1H-indole)] are 19.4 ± 0.88 µM, 11.4 ± 1.37 µM and 19.7 ± 0.87 µM.
The corresponding values for `c1ccc(-c2[nH]c3ccccc3c2C(c2ccco2)c2c(-c3ccccc3)[nH]c3ccccc23)cc1` [1q, 3,3′-(Furan-2-ylmethylene)bis(2-phenyl-1H-indole)] are 39.5 ± 1.02 µM, 5 ± 0.01 µM and 23.5 ± 7 µM.
On to `Cc1[nH]c2ccccc2c1C(c1cccs1)c1c(C)[nH]c2ccccc12` [1r, 3,3′-(Thiophen-2-ylmethylene)bis(2-methyl-1H-indole)], for which the figures for the half-maximal inhibitory concentration (IC50) in assay [1], in assay [2] and in assay [3] were 21.2 ± 2.01 µM, 5.82 ± 0.5 µM and 15.7 ± 2.1 µM, respectively.
For `COc1cc(C(c2c[nH]c3ccccc23)c2c[nH]c3ccccc23)cc(OC)c1O` [1s, 4-(Di(1H-indol-3-yl)methyl)-2,6-dimethoxyphenol] the same measures were 22.6 ± 0.98 µM, 7.01 ± 0.53 µM and 7.02 ± 0.32 µM.
As for `COc1ccc(C(c2c[nH]c3ccccc23)c2c[nH]c3ccccc23)cc1OC` [1t, 3,3′-((3,4-Dimethoxyphenyl)methylene)bis(1H-indole)], the half-inhibitory concentration (IC50) in assay [1] was found to be 12.2 ± 0.96 µM; in assay [2], 8.12 ± 0.87 µM; in assay [3], 8.14 ± 1.45 µM.
Regarding `COc1cccc2c1C(=O)c1c(O)c3c(c(O)c1C2=O)C[C@@](O)(C(=O)CO)C[C@@H]3O[C@H]1C[C@H](N)[C@H](O)[C@H](C)O1` [doxorubicin, reference compound], the concentration for half-maximal inhibition (IC50) worked out at 0.7 ± 0.13 µM in assay [1], 0.6 ± 0.12 µM in assay [2] and 0.8 ± 0.12 µM in assay [3].

Source of the values: PMC10552104 (ACS Omega, 2023).
